Test results from ChEMBL document CHEMBL1139802, “Pyrazole inhibitors of HMG-CoA reductase: an attempt to dramatically reduce synthetic complexity through minimal analog re-design” (Bioorg Med Chem Lett, 2007).
pIC50: −log10 of the molar value.

Experiments:
[1] = target: T1, 3-hydroxy-3-methylglutaryl-coenzyme A reductase (Rattus norvegicus, UniProt P51639); test: Inhibition of HMG-CoA reductase in rat liver microsomes; parameters: species or system Microsome
T1 sequence (P51639 whole entry): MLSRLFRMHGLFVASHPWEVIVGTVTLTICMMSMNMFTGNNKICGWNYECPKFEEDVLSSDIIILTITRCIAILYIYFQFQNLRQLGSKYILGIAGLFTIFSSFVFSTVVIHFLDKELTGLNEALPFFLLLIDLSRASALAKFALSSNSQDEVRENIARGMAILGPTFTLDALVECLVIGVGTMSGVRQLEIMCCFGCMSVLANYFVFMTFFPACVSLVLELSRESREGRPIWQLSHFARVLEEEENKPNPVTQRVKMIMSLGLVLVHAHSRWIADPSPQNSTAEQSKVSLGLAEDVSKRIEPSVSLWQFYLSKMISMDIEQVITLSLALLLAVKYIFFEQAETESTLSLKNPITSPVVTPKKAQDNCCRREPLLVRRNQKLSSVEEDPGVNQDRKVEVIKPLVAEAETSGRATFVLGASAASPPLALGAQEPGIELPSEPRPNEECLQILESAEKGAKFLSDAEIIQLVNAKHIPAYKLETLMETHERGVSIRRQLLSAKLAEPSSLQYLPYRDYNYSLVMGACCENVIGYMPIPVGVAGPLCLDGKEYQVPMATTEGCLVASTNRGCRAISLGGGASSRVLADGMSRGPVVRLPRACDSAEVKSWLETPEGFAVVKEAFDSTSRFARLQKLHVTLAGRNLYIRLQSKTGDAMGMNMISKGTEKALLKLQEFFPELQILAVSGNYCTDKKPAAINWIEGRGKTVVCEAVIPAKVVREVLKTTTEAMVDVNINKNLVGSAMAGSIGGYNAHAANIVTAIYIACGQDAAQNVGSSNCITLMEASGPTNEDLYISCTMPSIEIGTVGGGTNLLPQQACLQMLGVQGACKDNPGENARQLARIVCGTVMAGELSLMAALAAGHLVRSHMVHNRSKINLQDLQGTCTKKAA

[2] = Inhibition of cholesterol synthesis in rat hepatocytes; format: functional, cell-based; details: Hepatocyte
L6 = test: Inhibition of cholesterol synthesis in L6 myocytes; format: functional, cell-based; details: Rattus norvegicus
Hamster [3] = test: Inhibition of cholesterol synthesis in hamster at 10 mg/kg, po after 2 to 4 hrs relative to control; format: functional, Cricetinae; parameters: scale not given: the % may be the effect or the level left
How it was run: (§1)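 Male Syrian Golden hamsters received a single oral 10 mg/kg dose. A bolus of sodium 14C-acetate was given at 2, 3 or 4 h post-dose, giving 2–4, 3–5 and 4–6 h windows. Label incorporated into plasma cholesterol was measured over the following 2 h. Results are reported as percent change in incorporation relative to vehicle-dosed animals.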

Hamster [4] = test: Inhibition of cholesterol synthesis in hamster at 10 mg/kg, po after 4 to 6 hrs relative to control; format: functional, Cricetinae; parameters: scale not given: the % may be the effect or the level left; how it was run: as §1
Hamster [5] = test: Inhibition of cholesterol synthesis in hamster at 10 mg/kg, po after 3 to 5 hrs relative to control; format: functional, Cricetinae; parameters: scale not given: the % may be the effect or the level left; how it was run: as §1

| Compound | pIC50 [1] | pIC50 [2] | pIC50 (L6) | Activity (Hamster [3]) [%] | Activity (Hamster [4]) [%] | Activity (Hamster [5]) [%] |
| --- | --- | --- | --- | --- | --- | --- |
| Cc1ccc(CNC(=O)c2nn(-c3ccc(F)cc3)c(OC[C@@H](O)C[C@@H](O)CC(=O)O)c2C(C)C)cc1 | 7.82 | 8.74 | 5.68 | -30 | 9 | – |
| COc1cc(CN(C)C(=O)c2nn(-c3ccc(F)cc3)c(OC[C@@H](O)C[C@@H](O)CC(=O)O)c2C(C)C)cc(OC)c1 | 7.37 | 8.15 | – | – | – | – |
| CC(C)c1c(C(=O)NCC2CCCCC2)nn(-c2ccc(F)cc2)c1OC[C@@H](O)C[C@@H](O)CC(=O)O | 7.77 | 7.25 | – | – | – | – |
| CCCCNC(=O)c1nn(-c2ccc(F)cc2)c(OC[C@@H](O)C[C@@H](O)CC(=O)O)c1C(C)C | 7.12 | 7.41 | – | – | – | – |
| CC(C)c1c(C(=O)N(C)CC2CCCCC2)nn(-c2ccc(F)cc2)c1OC[C@@H](O)C[C@@H](O)CC(=O)O | 8.21 | 8.89 | 5.60 | – | – | 23 |
| COc1ccc(CNC(=O)c2nn(-c3ccc(F)cc3)c(OC[C@@H](O)C[C@@H](O)CC(=O)O)c2C(C)C)cc1 | 7.92 | 7.43 | – | – | – | – |
| COc1cccc(CNC(=O)c2nn(-c3ccc(F)cc3)c(OC[C@@H](O)C[C@@H](O)CC(=O)O)c2C(C)C)c1 | 7.80 | 8.08 | 5.06 | – | 37 | – |
| CC(C)c1c(C(=O)N2CCC[C@H](c3ccccc3)C2)nn(-c2ccc(F)cc2)c1OC[C@@H](O)C[C@@H](O)CC(=O)O | 8.32 | 8.82 | 5.95 | -15 | – | – |
| CC(C)c1c(C(=O)NCc2ccccn2)nn(-c2ccc(F)cc2)c1OC[C@@H](O)C[C@@H](O)CC(=O)O | 7.60 | 8.12 | – | – | – | – |
| CC(C)c1c(C(=O)NCc2cccc(F)c2F)nn(-c2ccc(F)cc2)c1OC[C@@H](O)C[C@@H](O)CC(=O)O | 8.70 | 7.72 | 6.92 | – | – | – |
| Cc1ccc(CNC(=O)c2nn(-c3ccc(F)cc3)c(CC[C@@H](O)C[C@@H](O)CC(=O)O)c2C(C)C)cc1 | 8.60 | 8.96 | 6.10 | -74 | -15 | – |
| CC(C)c1c(C(=O)N2CCCCC2)nn(-c2ccc(F)cc2)c1OC[C@@H](O)C[C@@H](O)CC(=O)O | 7.33 | 8.42 | 4.49 | – | – | – |
| CC(C)c1c(C(=O)N2CCC[C@H](c3ccccc3)C2)nn(-c2ccc(F)cc2)c1CC[C@@H](O)C[C@@H](O)CC(=O)O | 8.68 | 9.55 | 6.51 | -78 | – | -57 |
| COCc1cccc(CNC(=O)c2nn(-c3ccc(F)cc3)c(OC[C@@H](O)C[C@@H](O)CC(=O)O)c2C(C)C)c1 | 7.51 | 8.96 | 5.44 | – | – | -6 |
| CC(C)c1c(C(=O)N(C)Cc2cccc(F)c2)nn(-c2ccc(F)cc2)c1CC[C@@H](O)C[C@@H](O)CC(=O)O | 8.39 | 9.80 | 5.72 | -66 | -12 | – |
| CC(C)c1c(C(=O)NCc2ccc(Cl)cc2)nn(-c2ccc(F)cc2)c1OC[C@@H](O)C[C@@H](O)CC(=O)O | 8.17 | 7.36 | – | – | – | – |
| CC(C)c1c(C(=O)N2CCCC2c2ccccc2)nn(-c2ccc(F)cc2)c1OC[C@@H](O)C[C@@H](O)CC(=O)O (some centres not stated) | 7.85 | 8.10 | 5.36 | – | – | – |
| CC(C)c1nc(N(C)S(C)(=O)=O)nc(-c2ccc(F)cc2)c1/C=C/[C@@H](O)C[C@@H](O)CC(=O)O [ROSUVASTATIN] | 8.68 | 9.64 | 6.68 | -76 | -46 | – |

The next lines start with results.

| pIC50 [1] | Compound | pIC50 [2] | pIC50 (L6) | Activity (Hamster [3]) [%] | Activity (Hamster [4]) [%] | Activity (Hamster [5]) [%] |
| --- | --- | --- | --- | --- | --- | --- |
| 7.43 | Cc1ccc(CN(C)C(=O)c2nn(-c3ccc(F)cc3)c(OC[C@@H](O)C[C@@H](O)CC(=O)O)c2C(C)C)cc1 | 8.92 | 5.90 | – | – | – |
| 7.77 | Cc1ccccc1CNC(=O)c1nn(-c2ccc(F)cc2)c(OC[C@@H](O)C[C@@H](O)CC(=O)O)c1C(C)C | 9.06 | 5.55 | – | 39 | – |
| 7.85 | CC(C)c1c(C(=O)N(C)Cc2cccc(F)c2)nn(-c2ccc(F)cc2)c1OC[C@@H](O)C[C@@H](O)CC(=O)O | 8.72 | 5.61 | -41 | -1 | – |
| 7.43 | Cc1cccc(CN(C)C(=O)c2nn(-c3ccc(F)cc3)c(OC[C@@H](O)C[C@@H](O)CC(=O)O)c2C(C)C)c1 | 8.60 | 4.73 | – | – | – |
| 7.51 | CC(C)c1c(C(=O)N(C)Cc2cccc(C(F)(F)F)c2)nn(-c2ccc(F)cc2)c1OC[C@@H](O)C[C@@H](O)CC(=O)O | 7.92 | – | – | – | – |
| 7.68 | COc1cccc(CN(C)C(=O)c2nn(-c3ccc(F)cc3)c(OC[C@@H](O)C[C@@H](O)CC(=O)O)c2C(C)C)c1 | 8.80 | 5.02 | – | 53 | – |
| 8.24 | CC(C)c1c(C(=O)N(C)Cc2ccc(F)c(F)c2)nn(-c2ccc(F)cc2)c1OC[C@@H](O)C[C@@H](O)CC(=O)O | 8.10 | 5.34 | – | – | -5 |
| 8.06 | CC(C)c1c(C(=O)N(C)Cc2ccccc2F)nn(-c2ccc(F)cc2)c1OC[C@@H](O)C[C@@H](O)CC(=O)O | 8.49 | 4.94 | – | – | -4 |
| 7.74 | CC(C)c1c(C(=O)N(C)Cc2ccc(F)cc2)nn(-c2ccc(F)cc2)c1OC[C@@H](O)C[C@@H](O)CC(=O)O | 8.42 | 5.55 | – | 91 | – |
| 7.82 | CC(C)c1c(C(=O)NCCc2ccccc2)nn(-c2ccc(F)cc2)c1OC[C@@H](O)C[C@@H](O)CC(=O)O | 7.85 | 6.12 | – | – | – |
| 8.42 | CC(C)c1c(C(=O)NCc2ccccc2)nn(-c2ccc(F)cc2)c1OC[C@@H](O)C[C@@H](O)CC(=O)O | 7.85 | 6.06 | – | 41 | – |
| 8.28 | CC(C)c1c(C(=O)N(C)Cc2ccccc2)nn(-c2ccc(F)cc2)c1OC[C@@H](O)C[C@@H](O)CC(=O)O | 8.96 | 5.17 | -49 | 26 | – |
| 7.85 | CC(C)c1c(C(=O)N(C)Cc2cccc(F)c2F)nn(-c2ccc(F)cc2)c1OC[C@@H](O)C[C@@H](O)CC(=O)O | 8.55 | 6.07 | – | – | – |
| 8.02 | CC(C)c1c(C(=O)NCc2ccccc2Cl)nn(-c2ccc(F)cc2)c1OC[C@@H](O)C[C@@H](O)CC(=O)O | 7.12 | 5.07 | – | – | – |
| 7.66 | COc1ccccc1CNC(=O)c1nn(-c2ccc(F)cc2)c(OC[C@@H](O)C[C@@H](O)CC(=O)O)c1C(C)C | 7.08 | – | – | – | – |
| 7.80 | CCOc1cccc(CN(C)C(=O)c2nn(-c3ccc(F)cc3)c(OC[C@@H](O)C[C@@H](O)CC(=O)O)c2C(C)C)c1 | 8.55 | 5.45 | – | – | – |
| 7.68 | CC(C)c1c(C(=O)N(C)[C@H](C)c2ccccc2)nn(-c2ccc(F)cc2)c1OC[C@@H](O)C[C@@H](O)CC(=O)O | 7.96 | – | – | – | – |
| 8.31 | Cc1cccc(CNC(=O)c2nn(-c3ccc(F)cc3)c(OC[C@@H](O)C[C@@H](O)CC(=O)O)c2C(C)C)c1 | 9.00 | 6.55 | – | – | – |
| 8.27 | CC(C)c1c(C(=O)NCc2cccc(Cl)c2)nn(-c2ccc(F)cc2)c1OC[C@@H](O)C[C@@H](O)CC(=O)O | 8.00 | – | – | – | – |
| 8.21 | CC(C)c1c(C(=O)N(C)Cc2ccccc2)nn(-c2ccc(F)cc2)c1CC[C@@H](O)C[C@@H](O)CC(=O)O | 9.51 | 5.54 | -61 | -16 | – |
| 7.85 | CCN(Cc1ccccc1)C(=O)c1nn(-c2ccc(F)cc2)c(OC[C@@H](O)C[C@@H](O)CC(=O)O)c1C(C)C | 8.33 | 5.58 | – | – | – |
| 8.08 | CC(C)c1c(C(=O)N(C)Cc2cccc(Cl)c2)nn(-c2ccc(F)cc2)c1OC[C@@H](O)C[C@@H](O)CC(=O)O | 8.74 | 5.67 | – | – | 0 |
